Bioassay records (PubChem BioAssay)
FGF22 binding = binders of human FGF22 protein, primary screen, FGF22 synaptogenesis inhibitor project, biophysical, thermal shift, single point | 340,000 tested, 1.5% active | activity (Tm shift, normalised), % at 9.99 µM | Fibroblast growth factor 22 (Homo sapiens), Q9HCT0 | recombinant FGF22 thermal shift, SYPRO orange fluorescence; percent of sucrose octasulfate shift, DMSO zero;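 active means mean Tm shift, scaled 0 neutral to 100 positive control, at about 1.3% or above, every replicate too, limit read from the data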
SIRT5 block = SIRT5 desuccinylase inhibitors, primary screen, biochemical, fluorescence imaging, single point, set 5 | NAD-dependent protein deacylase sirtuin-5, mitochondrial (Homo sapiens), Q9NXA8 | Purified SirT5, succinyl-peptide AMC, trypsin-coupled fluorescence | inhibition, % at 15 µM | 330,000 tested, 1.1% active; in the data active means inhibition above about 15%
miR-122 sensor = miR-122 Renilla sensor signal increase in Huh7, primary screen, miR-122 inhibitor project, cell-based, single point, plate reader; Huh7 miR-122 Renilla luciferase sensor, 48 h; neutral wells = 0, positive control = 100; 340,000 tested, 0.3% active; activation (reporter increase), % at 12.5 µM;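 active means mean replicate activation score at least 90 and every replicate individually at or above 90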;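 further: higher luciferase means less miR-122 activity so hits act as miR-122 inhibitors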
E-selectin induc = E-selectin induction in HUVECs, primary screen, imaging, HUVEC, immunofluorescence imaging, single point; activation, % at 7.58 µM; P16581; normalized: neutral wells 0, TNF-alpha wells 100; 260,000 tested, 0.37% active; AID 686992, 2013;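 active means mean E-selectin-positive cell signal at least 10% of the positive control, reached in at least 60% of replicates, without over 20% cell loss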
Target sequence (P16581 whole entry, looked up): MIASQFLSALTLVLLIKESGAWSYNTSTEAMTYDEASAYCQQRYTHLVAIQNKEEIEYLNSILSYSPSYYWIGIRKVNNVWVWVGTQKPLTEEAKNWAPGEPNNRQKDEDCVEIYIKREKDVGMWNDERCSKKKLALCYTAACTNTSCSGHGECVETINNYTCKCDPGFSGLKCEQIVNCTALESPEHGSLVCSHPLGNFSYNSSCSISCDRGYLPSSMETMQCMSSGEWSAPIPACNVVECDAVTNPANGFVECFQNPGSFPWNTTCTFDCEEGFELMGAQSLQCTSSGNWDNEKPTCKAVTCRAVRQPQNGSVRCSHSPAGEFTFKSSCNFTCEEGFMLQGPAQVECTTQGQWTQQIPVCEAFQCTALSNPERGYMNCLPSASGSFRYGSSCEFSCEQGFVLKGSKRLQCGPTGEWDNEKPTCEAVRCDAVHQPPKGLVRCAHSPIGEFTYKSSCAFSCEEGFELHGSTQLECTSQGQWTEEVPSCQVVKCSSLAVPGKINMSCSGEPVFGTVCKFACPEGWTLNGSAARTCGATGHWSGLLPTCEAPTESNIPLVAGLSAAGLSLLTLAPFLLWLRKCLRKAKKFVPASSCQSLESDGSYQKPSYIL
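Test system: HUVEC; input: 3,000 HUVEC/well; measured by: immunofluorescence imaging; read-out: % PE-positive cells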
S100A4 inh HTS = inhibitors of S100A4-myosin IIA peptide binding, primary screen, biochemical, fluorescence polarization, TAMRA-MyoIIA peptide; inhibition, % at 10.7 µM; AID 652163, 2013; 360,000 tested, 0.14% active; Protein S100-A4 (Homo sapiens), P26447;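 active means mean inhibition of at least 70% across replicates, with every replicate also reaching that level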
Target sequence (P26447 whole entry, looked up): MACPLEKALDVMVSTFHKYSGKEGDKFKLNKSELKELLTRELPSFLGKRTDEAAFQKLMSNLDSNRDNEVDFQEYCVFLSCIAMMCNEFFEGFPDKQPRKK
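incubation = readout 5 min after mixing, signal stable up to 60 min | system = S100A4 monomer protein | buffer or medium = HEPES pH 7.2 with CaCl2, KCl, NaCl, DTT, Triton | benchmarks = neutral control DMSO, positive control TFP | also added = fluorescent myosin IIA peptide, 5 nM | compound dosing = one concentration per compound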
Of the large screens only hits and unclear results are named; the others gave an inactive call. Only some compounds are listed: those with a hit (about 2.5% of all), similar ones and a draw of the others.

CCOc1ccc(NS(=O)(=O)c2ccc(OCC)c3ncccc23)cc1	miR-122 sensor 139 (no result: FGF22 binding, SIRT5 block, E-selectin induc, S100A4 inh HTS)
O=C(c1ccc(Br)cc1)c1cc([N+](=O)[O-])ccc1N1CCCCC1	miR-122 sensor 185.3 (no result: FGF22 binding, SIRT5 block, E-selectin induc, S100A4 inh HTS)
CCCNC(=O)C[C@@H]1CC[C@H]2[C@H](COc3ccc(NC(=O)C4CCOCC4)cc3C(=O)N2C)O1	none
COc1cccc(CN2CCN(C(=O)Nc3ccc([N+](=O)[O-])cc3)CC2)c1	FGF22 binding 43 (no result: miR-122 sensor)
COc1ccc2c(c1)[N+](C)(C)C(C)(C)C=C2C	FGF22 binding 43.2 (no result: miR-122 sensor)
Cc1cccc(NC(=O)CN2C(=O)S/C(=C\c3cccn3-c3cccc(C(=O)O)c3)C2=O)c1	FGF22 binding 43 (no result: E-selectin induc)
CO[C@H]1CN(C)C(=O)c2ccc(NS(=O)(=O)c3cn(C)cn3)cc2OC[C@H](C)N(CCC(F)(F)F)C[C@@H]1C	none (no result: miR-122 sensor)
O=C(c1cccc(F)c1)N1C[C@H]2[C@@H](c3ccccc31)[C@H](CO)N2C(=O)c1ccc(F)cc1	none
O=C(NCCN1CCCC(O)C1)c1cc(COc2ccc(F)cc2Cl)on1 (centres undefined)	SIRT5 block 24 (no result: E-selectin induc)
COc1ccc(CN(C)C[C@@H]2Oc3ccc(NC(=O)CCCCCC(=O)Nc4ccccc4N)cc3CC(=O)N([C@H](C)CO)C[C@H]2C)cc1	none (no result: miR-122 sensor)
C[C@H]1CN([C@@H](C)CO)C(=O)c2cc(NS(=O)(=O)c3ccccc3)ccc2O[C@H]1CN(C)C(=O)NC1CCCCC1	none
Cc1ccc(NC(=O)CCN2C(=O)c3cccc4cccc(c34)C2=O)cc1	none (no result: miR-122 sensor, E-selectin induc)
O=C(CCCN1C(=O)C(=Cc2ccc3c(c2)OCO3)SC1=S)Nc1ccc(C(=O)O)c(O)c1	SIRT5 block 34
C[C@H](CO)N1C[C@H](C)[C@@H](CN(C)S(=O)(=O)c2ccc(F)cc2)Oc2ccc(NC(=O)Nc3ccc4c(c3)OCO4)cc2CC1=O	none
COc1ccc(C(=O)NC2CC3CCCC(C2)N3Cc2ccccc2)cc1 (centres undefined)	none (no result: E-selectin induc)
CCCCNS(=O)(=O)c1ccc2nc(SCC(=O)Nc3sccc3C#N)[nH]c2c1	miR-122 sensor 202 (no result: FGF22 binding, SIRT5 block, E-selectin induc, S100A4 inh HTS)
O=C(Cc1ccccn1)NCC[C@H]1CC[C@@H](NC(=O)Nc2ccccc2)[C@@H](CO)O1	none (no result: miR-122 sensor)
O=C(CNS(=O)(=O)c1ccccc1F)OCC(=O)c1c[nH]c2ccccc12	none (no result: E-selectin induc)
CCCc1cn(CC[C@@H]2CC[C@H](NC(=O)Nc3ccccc3F)[C@H](CO)O2)nn1	none
COc1ccc(C(=O)N2CCN(c3ccccc3OC)CC2)cc1	none (no result: SIRT5 block)
Cc1cccc(NC(=O)Nc2ccc3c(c2)C(=O)N(C)[C@H]2CC[C@@H](CC(=O)NCc4ccccc4Cl)O[C@H]2CO3)c1	none (no result: FGF22 binding, SIRT5 block, S100A4 inh HTS)
C[C@@H]1CN([C@H](C)CO)C(=O)c2cc(NC(=O)c3ccncc3)ccc2O[C@H]1CN(C)Cc1ccc(C(=O)Nc2ccccc2N)cc1	none (no result: miR-122 sensor)
CCC(=O)N(C)C[C@@H]1Oc2cc(-c3cncnc3)ccc2S(=O)(=O)N([C@H](C)CO)C[C@@H]1C	none (no result: FGF22 binding)
Cc1cc(S(=O)(=O)NCCN2CCOCC2)c(C)s1	none (no result: FGF22 binding, SIRT5 block, E-selectin induc, S100A4 inh HTS)
Cc1c(NC(=O)CN2CCC(C(N)=O)CC2)cccc1[N+](=O)[O-]	FGF22 binding 43 (no result: miR-122 sensor, E-selectin induc)
CCCN(C)C[C@@H]1Oc2cc(-c3ccccc3OC)ccc2S(=O)(=O)N([C@H](C)CO)C[C@@H]1C	SIRT5 block 31.9
CC(C)NC(=O)N1[C@H](CN(C)C(=O)c2ccccc2)[C@@H](c2ccccc2)[C@@H]1CO	SIRT5 block 18
CC(C)(C)OC(=O)NCCCC[C@H](NC(=O)c1nc[nH]c1C(=O)NCC(=O)OCc1ccccc1)C(=O)OC(C)(C)C	SIRT5 block 24.1 (no result: E-selectin induc)
Oc1ccc(N=Cc2ccc(O)c(O)c2)cc1	none (no result: FGF22 binding, SIRT5 block, E-selectin induc, S100A4 inh HTS)
Cc1ccc(NCc2nnc(SCC(=O)Nc3ccccc3)n2CC2CCCO2)c(C)c1 (centres undefined)	miR-122 sensor 150.9 (no result: FGF22 binding, SIRT5 block, E-selectin induc, S100A4 inh HTS)
CC(C)(C)NC(=O)CSc1nc(N)c(NC(=O)c2ccccc2F)c(=O)[nH]1	FGF22 binding 44 (no result: E-selectin induc)
CCCC(C)NS(=O)(=O)c1ccc(OC)c(C)c1 (centres undefined)	miR-122 sensor 153 (no result: FGF22 binding, SIRT5 block, E-selectin induc, S100A4 inh HTS)
CC(=O)Nc1ccc(NC(=O)COc2ccc(Br)cc2C)cc1	SIRT5 block 15.2 (no result: E-selectin induc)
CO[C@H]1CC[C@H]2CCOc3c(C#N)cccc3C(=O)N(C)C[C@@H](C)C(=O)N(C)C[C@H]1O2	none (no result: miR-122 sensor)
CCN(C(=O)Cc1c(C(=O)O)n(C)c2ccccc12)c1ccc(F)cc1	FGF22 binding 43 (no result: E-selectin induc)
C[C@H](NC(=O)C[C@H]1CC[C@H]2[C@H](COc3ccc(NS(=O)(=O)c4ccc(Cl)cc4)cc3C(=O)N2C)O1)c1ccccc1	E-selectin induc 128
CCCC(=O)N1CC2(C1)CN(C(=O)C1CCC1)[C@@H](CO)c1[nH]c3cc(OC)ccc3c12	none (no result: miR-122 sensor)
CCC(=O)N1C[C@@H](C)[C@H](OC)CN(C)C(=O)c2cc(NC(=O)Nc3cccc(F)c3)ccc2OC[C@@H]1C	SIRT5 block 15.3
Clc1cccc(Cc2c(-c3ccco3)nc3ccc(Cl)cn23)c1	FGF22 binding 1.7
